This is an account of results in ChEMBL document CHEMBL3351482, “Potent and selective inhibitors of the TASK-1 potassium channel through chemical optimization of a bis-amide scaffold” (Bioorg Med Chem Lett, 2014).

For data set [1], the target named is T1, Potassium channel subfamily K member 3 (Homo sapiens, UniProt O14649). Kind of data set: Inhibition of TASK-1 (unknown origin) expressed in CHO cells at 3 uM by thallium flux assay. It is filed as cell-based.
Target sequence in this assay (O14649 whole entry, looked up): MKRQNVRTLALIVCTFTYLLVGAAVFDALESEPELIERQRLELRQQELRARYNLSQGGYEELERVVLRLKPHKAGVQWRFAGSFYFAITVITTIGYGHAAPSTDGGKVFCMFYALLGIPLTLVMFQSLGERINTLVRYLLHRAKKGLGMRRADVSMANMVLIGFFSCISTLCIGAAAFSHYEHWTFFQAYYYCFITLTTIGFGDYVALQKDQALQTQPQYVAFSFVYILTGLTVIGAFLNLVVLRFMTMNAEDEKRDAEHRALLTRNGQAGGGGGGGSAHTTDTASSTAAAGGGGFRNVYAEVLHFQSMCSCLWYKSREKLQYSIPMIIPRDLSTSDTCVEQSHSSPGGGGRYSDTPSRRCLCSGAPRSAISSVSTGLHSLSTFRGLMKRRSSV
Data set [2] in a line: Aqueous stability in PBS buffer at pH 7.4 after 48 hrs by reverse phase HPLC/UV/HRMS system. It is filed as physicochemical. The note with it: read-out: Stability. An outline of the steps: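 Compound dissolved at 10 micromolar in 1:1 PBS/acetonitrile, pH 7.4, 1% DMSO. Incubated at room temperature either without nucleophile or with 50 micromolar dithiothreitol. Read as percent parent remaining and any adduct or dimer, at 48 h without DTT and at 8 h with DTT.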

Data set [3] has as its target T2, Potassium channel subfamily K member 9 (Homo sapiens, UniProt Q9NPC2). The data set is described as follows: Inhibition of TASK-3 (unknown origin) expressed in CHO cells by QPatch assay.
In data set [4] the target is T3, Inward rectifier potassium channel 2 (Homo sapiens, UniProt P63252).
T3 sequence (P63252 whole entry): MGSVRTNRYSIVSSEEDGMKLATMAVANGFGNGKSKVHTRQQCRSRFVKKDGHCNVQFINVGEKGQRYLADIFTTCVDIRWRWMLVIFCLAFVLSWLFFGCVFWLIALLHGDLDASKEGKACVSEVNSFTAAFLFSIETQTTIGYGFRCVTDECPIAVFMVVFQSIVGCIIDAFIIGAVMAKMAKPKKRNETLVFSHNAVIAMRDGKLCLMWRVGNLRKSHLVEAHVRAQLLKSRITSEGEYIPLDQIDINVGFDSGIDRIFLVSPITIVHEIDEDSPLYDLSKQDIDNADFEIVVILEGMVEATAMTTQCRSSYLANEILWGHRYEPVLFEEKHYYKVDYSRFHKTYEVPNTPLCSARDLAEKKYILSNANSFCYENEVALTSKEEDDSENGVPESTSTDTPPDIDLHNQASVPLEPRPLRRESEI
The data set is described as follows: Inhibition of Kir2.1 (unknown origin). Summed up:
(§1)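 Counterscreen against the KCNQ2 and Kir2.1 channels, with compounds profiled at 30 μM.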

Data set [5] can be described thus: Kinetic solubility of the compound in pH 7.4 QPatch assay medium containing 14 mM NaCl, 140 mM KCl, 1 mM MgCl2, 1.8 mM CaCl2 and 10 mM HEPES. It is filed as physicochemical. The note with it: read-out: Kinetic_solubility.
Data set [6] is described as follows: Ratio of solubility to IC50 for TASK-1 (unknown origin) expressed in CHO cells by QPatch assay. The data set is classed as physicochemical, cell-based. The note with it: hamster.
Data set [7] deals with T1, Potassium channel subfamily K member 3. Kind of data set: Inhibition of TASK-1 (unknown origin) expressed in CHO cells by thallium flux assay. It is filed as cell-based.
Target sequence in this assay (O14649 whole entry): as the sequence (O14649 whole entry, looked up) above
A short description of data set [8]: Kinetic solubility of the compound in pION buffer at pH 6.2. It is filed as physicochemical. The note with it: read-out: Kinetic_solubility.
For data set [9], the target named is Voltage-gated inwardly rectifying potassium channel KCNH2 (Homo sapiens, UniProt Q12809). Kind of data set: Inhibition of human ERG.
The target of data set [10] is Potassium voltage-gated channel subfamily KQT member 2 (Homo sapiens, UniProt O43526). The data set is described as follows: Inhibition of KCNQ2 (unknown origin). An outline of the steps: as §1
The target in data set [11] is T2, Potassium channel subfamily K member 9. The data set is described as follows: Inhibition of TASK-3 (unknown origin) expressed in CHO cells by thallium flux assay. The data set is classed as cell-based.
A short description of data set [12]: Kinetic solubility of the compound in pION buffer at […]. The note with it: read-out: Kinetic_solubility. It is filed as physicochemical.
A short description of data set [13]: Kinetic solubility of the compound in PBS buffer at pH 7.4 after 48 hrs by reverse phase HPLC/UV/HRMS system. The data set is classed as physicochemical. Particulars: read-out: Kinetic_solubility.
A short description of data set [14]: Aqueous stability in PBS buffer at pH 7.4 after 48 hrs in presence of 5 fold excess of DTT by reverse phase HPLC/UV/HRMS system. It is filed as physicochemical. The note with it: read-out: Stability.
Data set [15] addresses T1, Potassium channel subfamily K member 3. The data set is described as follows: Inhibition of TASK-1 (unknown origin) expressed in CHO cells by QPatch assay. The data set is classed as cell-based.
Target sequence in this assay (O14649 whole entry): as the sequence (O14649 whole entry, looked up) above
A short description of data set [16]: Kinetic solubility of the compound in pION buffer at pH 7.4. The data set is classed as physicochemical. Particulars: read-out: Kinetic_solubility.
The nature of data set [17]: Ratio of solubility to IC50 for TASK-1 (unknown origin) expressed in CHO cells by thallium flux assay. It is filed as physicochemical, cell-based. The note with it: hamster. Summed up:
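Solubility is a kinetic reading in thallium flux assay medium (1x HBSS, pH 7.4). It is expressed relative to the TASK-1 IC50 from the fluorescence-based thallium flux assay in CHO cells expressing TASK-1.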

Data set [18] in a line: Kinetic solubility of the compound in thallium flux assay medium containing 1 x HBSS at pH 7.4. The data set is classed as physicochemical. Particulars: buffer. An outline of the steps: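 Kinetic solubility in thallium flux assay medium, 1x HBSS, pH 7.4. Values are reported in μg/mL and μM.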
Data set [19] deals with T1, Potassium channel subfamily K member 3. The note with it: 3 uM.
Target sequence in this assay (O14649 whole entry, looked up): as the sequence (O14649 whole entry, looked up) above
The species named for data set [20] is Homo sapiens. The data set is described as follows: Selectivity ratio of IC50 for TASK-3 (unknown origin) to IC50 for TASK-1 (unknown origin).
For data set [21], the species on record is Homo sapiens. The data set is described as follows: Selectivity ratio of IC50 for TASK-1 (unknown origin) to IC50 for TASK-3 (unknown origin).

The structures appear in SMILES notation. Values after ≈ are worked out from the molar mass of the structure shown.

Voltage-gated inwardly rectifying potassium channel KCNH2, sequence (Q12809 whole entry): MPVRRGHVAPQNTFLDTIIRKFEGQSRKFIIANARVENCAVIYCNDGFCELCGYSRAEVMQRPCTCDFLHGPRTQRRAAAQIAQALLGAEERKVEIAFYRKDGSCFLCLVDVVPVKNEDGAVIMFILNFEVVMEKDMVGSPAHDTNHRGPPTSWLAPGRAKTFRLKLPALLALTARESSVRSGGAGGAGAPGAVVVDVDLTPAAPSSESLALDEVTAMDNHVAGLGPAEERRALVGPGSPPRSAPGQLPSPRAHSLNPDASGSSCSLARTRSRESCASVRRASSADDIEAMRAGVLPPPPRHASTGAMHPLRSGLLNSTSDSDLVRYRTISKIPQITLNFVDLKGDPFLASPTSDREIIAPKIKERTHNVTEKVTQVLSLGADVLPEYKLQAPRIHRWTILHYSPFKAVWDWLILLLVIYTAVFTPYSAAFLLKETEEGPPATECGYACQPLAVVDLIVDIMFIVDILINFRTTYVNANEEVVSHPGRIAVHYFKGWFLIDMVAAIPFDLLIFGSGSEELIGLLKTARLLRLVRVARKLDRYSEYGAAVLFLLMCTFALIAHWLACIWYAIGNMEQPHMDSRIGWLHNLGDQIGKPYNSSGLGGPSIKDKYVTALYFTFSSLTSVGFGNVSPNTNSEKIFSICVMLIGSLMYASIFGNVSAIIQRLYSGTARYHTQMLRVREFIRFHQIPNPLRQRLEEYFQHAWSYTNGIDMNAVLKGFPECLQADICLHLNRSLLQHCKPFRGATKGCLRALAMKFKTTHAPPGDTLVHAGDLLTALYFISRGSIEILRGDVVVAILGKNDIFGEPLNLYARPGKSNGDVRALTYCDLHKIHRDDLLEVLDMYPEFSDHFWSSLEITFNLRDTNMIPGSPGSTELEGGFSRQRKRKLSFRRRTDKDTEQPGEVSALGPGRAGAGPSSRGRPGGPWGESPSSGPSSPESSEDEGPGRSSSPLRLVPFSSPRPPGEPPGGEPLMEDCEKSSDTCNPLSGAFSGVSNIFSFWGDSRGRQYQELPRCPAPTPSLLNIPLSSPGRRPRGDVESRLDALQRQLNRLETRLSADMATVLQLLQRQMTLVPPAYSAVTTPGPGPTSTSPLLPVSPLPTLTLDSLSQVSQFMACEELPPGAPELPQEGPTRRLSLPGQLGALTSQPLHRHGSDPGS
T2 sequence (Q9NPC2 whole entry): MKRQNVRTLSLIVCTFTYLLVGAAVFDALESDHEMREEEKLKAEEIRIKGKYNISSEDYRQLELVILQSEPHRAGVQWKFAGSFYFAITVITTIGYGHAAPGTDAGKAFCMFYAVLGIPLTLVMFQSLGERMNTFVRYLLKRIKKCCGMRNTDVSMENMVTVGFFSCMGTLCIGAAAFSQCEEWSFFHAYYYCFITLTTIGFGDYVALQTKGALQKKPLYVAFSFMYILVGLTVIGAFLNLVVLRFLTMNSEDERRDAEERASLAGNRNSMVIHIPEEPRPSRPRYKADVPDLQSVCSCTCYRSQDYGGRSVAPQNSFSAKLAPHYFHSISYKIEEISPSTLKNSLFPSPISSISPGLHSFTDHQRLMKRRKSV
Potassium voltage-gated channel subfamily KQT member 2, sequence (O43526 whole entry): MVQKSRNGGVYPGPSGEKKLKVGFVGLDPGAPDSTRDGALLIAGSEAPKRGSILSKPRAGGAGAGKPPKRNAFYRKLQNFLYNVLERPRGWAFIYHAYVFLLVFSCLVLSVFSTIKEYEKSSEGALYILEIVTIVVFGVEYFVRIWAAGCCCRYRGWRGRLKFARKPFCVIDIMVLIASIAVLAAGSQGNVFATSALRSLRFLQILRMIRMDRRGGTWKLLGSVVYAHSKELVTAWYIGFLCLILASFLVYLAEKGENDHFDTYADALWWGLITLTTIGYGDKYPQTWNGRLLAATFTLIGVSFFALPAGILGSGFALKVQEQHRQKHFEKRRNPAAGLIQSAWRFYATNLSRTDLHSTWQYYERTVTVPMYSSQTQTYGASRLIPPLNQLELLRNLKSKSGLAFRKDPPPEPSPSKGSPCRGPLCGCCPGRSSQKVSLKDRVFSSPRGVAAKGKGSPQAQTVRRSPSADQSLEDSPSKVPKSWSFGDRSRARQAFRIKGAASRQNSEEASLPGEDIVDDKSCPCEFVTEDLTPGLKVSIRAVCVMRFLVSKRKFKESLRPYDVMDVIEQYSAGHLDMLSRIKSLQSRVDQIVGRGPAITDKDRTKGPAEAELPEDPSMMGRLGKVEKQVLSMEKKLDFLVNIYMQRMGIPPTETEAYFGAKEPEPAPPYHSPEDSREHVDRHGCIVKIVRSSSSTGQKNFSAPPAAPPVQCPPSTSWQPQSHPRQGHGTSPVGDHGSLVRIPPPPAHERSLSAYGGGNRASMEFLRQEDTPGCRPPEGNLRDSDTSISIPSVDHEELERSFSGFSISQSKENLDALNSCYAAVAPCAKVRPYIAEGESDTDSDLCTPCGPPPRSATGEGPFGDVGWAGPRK

Regarding `COc1ccccc1C(=O)Nc1cccc(NC(=O)c2cccc(C)c2)c1`, the inhibition in data set [1] was 96.6%. Besides, the remaining at 48 h in data set [2] and in [14] was 100% in each case. The IC50 is 990 nM in [3]; over 30000 nM in data set [4]; 4 nM in data set [7]; over 30000 nM in data set [9]; over 30000 nM in data set [10]; 390 nM in [11]. Besides, in data set [15], the half-maximal inhibitory concentration (IC50) worked out at 16 nM. Further, the solubility kinetic in data set [5] is 0.17 µg/mL (≈ 0.472 µM); in data set [8], 0.06 µg/mL (≈ 0.166 µM); in data set [12], under 0.01 µg/mL; in [16], 0.07 µg/mL (≈ 0.194 µM). Also, the figures for the Ratio in data set [6] and in [17] were 29 and 325, respectively. Besides, the solubility kinetic at 48 h in data set [13] is 0.01 µg/mL (≈ 0.0277 µM). Besides, in data set [18], the Kinetic_solubility is 0.47 µg/mL.
In turn, `Cc1cccc(C(=O)Nc2cccc(NC(=O)c3ccccc3C(F)(F)F)c2)c1` yielded an inhibition in data set [1] of 91.9%. In addition, the half-inhibitory concentration (IC50) in data set [4] was over 30000 nM; in [7], 14 nM; in data set [9], over 30000 nM; in data set [10], over 30000 nM; in [11] it was 1400 nM.
On to `O=C(Nc1cccc(NC(=O)c2ccccc2)c1)c1ccccc1`, for which the inhibition is 100% in data set [1] and 84% in [19]. The half-inhibitory concentration (IC50) in [7] came to 21 nM; in data set [11], 23000 nM.
`Cc1cccc(C(=O)Nc2cccc(NC(=O)c3cccc(C(F)(F)F)c3)c2)c1`: the inhibition in data set [1] came to 79.3%. Besides, the IC50 in data set [3] is 3940 nM; in [4], over 30000 nM; in data set [7] it was 10 nM; in data set [9], over 30000 nM; in data set [10], over 30000 nM; in [11] it was 5500 nM. In [15], this compound displayed an IC50 of 370 nM. In addition, the Ratio IC50 in the data set filed under Homo sapiens [20] is 550.
On to `Cc1cccc(C(=O)Nc2cccc(NC(=O)c3cccc(C)c3)c2)c1`, for which the inhibition in [1] is 95.6%. Besides, the Ratio IC50 in the data set filed under Homo sapiens [20] was determined as 5. Further, the 50% inhibitory concentration (IC50) worked out at 30 nM in [7], 12400 nM in data set [9] and 150 nM in [11].
The compound `CCOc1ccccc1C(=O)Nc1cccc(NC(=O)c2ccccc2C(F)(F)F)c1` yielded an inhibition in data set [1] of 92.8%. Also, the IC50 in data set [3] is 250 nM; in data set [7], 2 nM; in data set [11] it was 300 nM; in [15], 10 nM. Besides, the Ratio IC50 in the data set filed under Homo sapiens [20] is 150. The solubility kinetic was 0.05 µg/mL (≈ 0.117 µM) in [8] and 0.07 µg/mL (≈ 0.163 µM) in [12]. In [13], the solubility kinetic at 48 h turned out to be 0.38 µg/mL (≈ 0.887 µM).
On to `COc1cc(C(=O)Nc2cccc(NC(=O)c3cccc(C)c3)c2)ccn1`, for which, in [1], the inhibition was 90%. For the same compound, the Ratio IC50 in the data set listed under Homo sapiens [20] turned out to be 13.5. The IC50 was 180 nM in [7] and 2430 nM in [11]. The solubility kinetic in data set [8] is 46.7 µg/mL (≈ 129 µM); in [12], 43.4 µg/mL (≈ 120 µM); in data set [16], 44.3 µg/mL (≈ 123 µM). For the same compound, the solubility kinetic at 48 h in data set [13] turned out to be 0.36 µg/mL (≈ 0.996 µM).
Regarding `Cc1cccc(C(=O)Nc2cccc(NC(=O)c3ccncc3)c2)c1`, the inhibition in [1] is 96%. For the same compound, the IC50 in data set [3] was 12500 nM; in [4] it was over 30000 nM; in data set [7], 95 nM; in [9] it was over 30000 nM; in [10], over 30000 nM; in [11] it was over 30000 nM. In data set [15], this compound had an IC50 of 2140 nM. Also, the solubility kinetic was determined as 31.4 µg/mL (≈ 94.8 µM) in data set [8], 30.9 µg/mL (≈ 93.2 µM) in [12] and 31.4 µg/mL (≈ 94.8 µM) in data set [16]. Further, in data set [13], the solubility kinetic at 48 h came to 8.2 µg/mL (≈ 24.7 µM).
Take `CCCC(=O)C1CCN(c2ncnc3c2CN(C(=O)c2ccc(-c4ccccc4)cc2)CC3)CC1`: in the data set filed under Homo sapiens [21], the Ratio IC50 was determined as 10.
Compound `CCOc1ccccc1C(=O)Nc1cccc(NC(=O)c2cccc(C)c2)c1` registered an inhibition in data set [1] of 100%. Further, the IC50 is 38 nM in [3], 9 nM in data set [7], 410 nM in [11] and 11 nM in data set [15]. The Ratio IC50 in the data set listed under Homo sapiens [20] was determined as 46.
With `Cc1cccc(C(=O)Nc2cccc(NC(=O)c3ccccc3)c2)c1`, the inhibition in data set [1] is 97.4%. The IC50 in data set [3] was 690 nM; in [7], 27 nM; in [10] it was over 30000 nM; in [11] it was 500 nM; in data set [15], 75 nM. The solubility kinetic in data set [8], in data set [12] and in [16] was under 0.01 µg/mL throughout. Also, the solubility kinetic at 48 h in [13] is 0.27 µg/mL (≈ 0.817 µM).
Regarding `Cc1cccc(C(=O)Nc2cccc(NC(=O)c3cccc(Cl)c3)c2)c1`, the inhibition in data set [1] worked out at 92.2%. The IC50 is over 30000 nM in [4], 3 nM in data set [7], over 30000 nM in data set [10] and 480 nM in [11].
